Reference: ChEMBL document CHEMBL1134510, “Adenosine analogues as selective inhibitors of glyceraldehyde-3-phosphate dehydrogenase of Trypanosomatidae via structure-based drug design” (J Med Chem, 2001)

Columns and labels:
[1] = Inhibitory activity against Leishmania mexicana GAPDH; Inactive at 50 uM
[2] = In vitro inhibition of rabbit muscle GAPDH.; design: species or system Oryctolagus cuniculus
In short: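 Spectrophotometric assay at 23 °C in 0.10 M triethanolamine/HCl, pH 7.5. Enzyme starts the reaction and inhibitors are in 5% DMSO-d₆. Initial rates over 0–2 min are compared with control. IC50 comes from ≥5 concentrations, or is extrapolated from ≥3 concentrations when above 50 µM.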

Trypanosoma brucei = experiment: Effective concentration required to block the growth of bloodstream Trypanosoma brucei; format: functional; settings: read-out: ED50 (the source's name)
In short: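 Bloodstream-form strain 427 trypomastigotes grown in HMI-9 with 10% fetal bovine serum, penicillin and streptomycin at 37 °C, 5% CO2. Inoculum 5 × 10³ parasites per well, drug given in serial dilutions, triplicate wells. Growth read at 48 h with Alamar Blue, checked against hemacytometer counts. Assay run twice.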

| IC50 [1] | IC50 [2] [nM] | EC50 (Trypanosoma brucei) [nM] | Compound |
| --- | --- | --- | --- |
| Not Active |  |  | COc1cccc(C(=O)N[C@@H]2[C@H](O)[C@@H](CO)O[C@H]2n2cnc3c(NCc4c(OC)ccc5ccccc45)ncnc32)c1 |
| Not Active |  |  | COc1ccccc1C(=O)N[C@@H]1[C@H](O)[C@@H](CO)O[C@H]1n1cnc2c(NCc3cccc4ccccc34)ncnc21 |
| Not Active |  |  | CC(=O)Oc1ccccc1C(=O)N[C@@H]1[C@H](O)[C@@H](CO)O[C@H]1n1cnc2c(NCc3cccc4ccccc34)ncnc21 |
| Not Active |  |  | COc1cccc(C(=O)N[C@@H]2[C@H](O)[C@@H](CO)O[C@H]2n2cnc3c(NCc4cccc5ccccc45)ncnc32)c1O |
|  | > 50000 | 6 | N=C(N)c1ccc(OCCCCCOc2ccc(C(=N)N)cc2)cc1 [PENTAMIDINE] |
